Laboratory results as given in publication PMC7218920 (Science translational medicine, 2019).

Key:
hNPR1 = target: T1, hNPR1 (Homo sapiens, UniProt P16066); test: HEK-hNPR1-cGMP-sensor cells, qHTS cell-based assay; settings: stable cell-line
T1 sequence (P16066 33-1061): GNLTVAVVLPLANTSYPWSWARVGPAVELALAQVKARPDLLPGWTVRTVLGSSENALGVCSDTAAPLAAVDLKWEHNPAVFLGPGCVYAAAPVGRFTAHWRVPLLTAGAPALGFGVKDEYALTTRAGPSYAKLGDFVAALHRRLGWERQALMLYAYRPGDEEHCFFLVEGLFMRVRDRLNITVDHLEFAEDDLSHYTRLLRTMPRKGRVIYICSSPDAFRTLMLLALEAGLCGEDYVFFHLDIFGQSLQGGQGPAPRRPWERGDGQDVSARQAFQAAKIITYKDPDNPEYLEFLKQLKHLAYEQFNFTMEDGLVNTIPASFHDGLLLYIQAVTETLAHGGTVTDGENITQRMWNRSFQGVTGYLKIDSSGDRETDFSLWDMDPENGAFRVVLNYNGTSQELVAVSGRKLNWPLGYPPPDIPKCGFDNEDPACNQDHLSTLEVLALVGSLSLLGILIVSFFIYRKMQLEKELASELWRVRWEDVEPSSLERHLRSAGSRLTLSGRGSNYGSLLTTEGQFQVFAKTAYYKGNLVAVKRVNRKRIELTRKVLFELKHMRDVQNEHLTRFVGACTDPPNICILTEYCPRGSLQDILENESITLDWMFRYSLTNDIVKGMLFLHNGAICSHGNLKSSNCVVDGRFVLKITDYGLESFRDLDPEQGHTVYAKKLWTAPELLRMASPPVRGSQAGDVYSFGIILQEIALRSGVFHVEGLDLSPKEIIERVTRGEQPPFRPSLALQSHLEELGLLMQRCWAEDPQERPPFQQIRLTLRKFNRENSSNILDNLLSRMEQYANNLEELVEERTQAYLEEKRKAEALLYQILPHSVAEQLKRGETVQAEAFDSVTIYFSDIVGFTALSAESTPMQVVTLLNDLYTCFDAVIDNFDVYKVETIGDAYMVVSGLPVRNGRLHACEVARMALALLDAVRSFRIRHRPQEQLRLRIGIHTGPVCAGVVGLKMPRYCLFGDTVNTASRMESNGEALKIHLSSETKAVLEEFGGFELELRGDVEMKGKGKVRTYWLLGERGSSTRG
Outline: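 A stable HEK-293 line expressing hNPR1 plus the GloSensor cGMP reporter (pGS-40F) was stimulated with hNPPA, hNPPB or NPPC for time courses (10 nM each) and concentration-response. For qHTS, luminescence was read before and 30 min after agonist addition. Compounds were screened at six log concentrations and confirmed at 8 concentrations. Counter-screens covered luciferase interference, cytotoxicity and SNP-stimulated cGMP-sensor-only cells.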

soluble GC = test: HEK-293 cells expressing cGMP-sensor alone; type: cell-based, human
Outline: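 HEK-293 cells carrying the GloSensor cGMP luciferase reporter (pGS-40F), either transiently transfected or as a stable control line, with no NPR1. Luminescence from GloSensor reagent was read in real time after media, SNP (333 μM; a soluble GC activator) or hNPPA, hNPPB or NPPC (10 nM each). The stable line also received SNP and peptide concentration series. Transient time courses were run in triplicate.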

response of hNPR1-cGMP-reporter cells (hNPR1): with appropriate potencies
Substance: hNPPB: human natriuretic polypeptide b, NPR1 agonist
response of stable cGMP-reporter cells (soluble GC; stable cGMP-sensor control cell-line): lacked responses
luciferase activity / cGMP in cGMP reporter cells (soluble GC; transient cGMP-sensor, SNP 333 μM, peptides 10 nM): did not increase cGMP
